From ChEMBL document CHEMBL3244382, “Structural requirements for antileukemic activity among the naturally occurring and semisynthetic maytansinoids” (J Med Chem, 1978)
Values after ≈ are worked out from the molar mass of the structure shown. Active and inactive are the calls of the source.

Columns and labels:
P388 [1] = assay: Antitumor activity against mouse P388 cells allografted in PS mouse assessed as median survival time at 25 ug/kg relative to control; type: functional
Summary of the method: (§1)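 P388 leukemia (PS) in mice, six mice started per dose group. Read-out is T/C: median survival time of the treated group divided by that of the untreated control group, expressed as a percent. The NIH protocol counts a compound as active when T/C > 125%.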

Mus musculus [2] = assay: Toxicity in PS mouse allografted with mouse P388 cells assessed as change in body weight at 25 ug/kg relative to control; type: organism-based; settings: in vivo, 0.025 mg/kg
Summary of the method: (§2)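 P388 (PS) leukemia in mice, 6 mice per dose group. Weight change is the difference in grams between treated and control animals. Survivors are recorded on toxicity day, normally 4 days after the first injection.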

P388 [3] = assay: Antitumor activity against mouse P388 cells allografted in PS mouse assessed as median survival time at 50 ug/kg relative to control; type: functional; summary of the method: as §1
Mus musculus [4] = assay: Toxicity in PS mouse allografted with mouse P388 cells assessed as survival at 0.8 ug/kg after 4 days; type: organism-based; settings: in vivo, 0.0008 mg/kg, 96 h
Summary of the method: (§3)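 PS (P388) leukemic mice, six started per dose group. Toxicity scored as survivors on the toxicity day over the number of mice started. The toxicity day is normally 4 days after the first injection.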

Paracentrotus lividus = assay: Antimitotic activity against sea urchin eggs assessed as drug level causing inhibition of mitosis; type: functional; settings: Egg
Tubulin (Homo sapiens) = Tubulin (Homo sapiens) (UniProt P68371+Q9H4B7+P0DPH7+P68366+Q13509+Q71U36+P04350+Q3ZCM7+P07437+P68363+Q9BQE3+Q6PEY2+Q13885+Q9BVA1+Q9BUF5); assay: Inhibition of brain tubulin polymerization (unknown origin) at 37 degC by spectrophotometry
Mus musculus [5] = assay: Toxicity in PS mouse allografted with mouse P388 cells assessed as change in body weight at 0.4 ug/kg relative to control; type: organism-based; settings: in vivo, 0.0004 mg/kg
Summary of the method: (§4)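 PS (P388 leukemia) mice, six per dose group. Toxicity read as the difference in grams between the weights of treated and control animals.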

P388 [6] = assay: Antitumor activity against mouse P388 cells allografted in PS mouse assessed as median survival time at 12.5 ug/kg relative to control; type: functional; summary of the method: as §1
P388 [7] = assay: Antitumor activity against mouse P388 cells allografted in PS mouse assessed as median survival time at 1.6 ug/kg relative to control; type: functional; summary of the method: as §1
P388 [8] = assay: Antitumor activity against mouse P388 cells allografted in PS mouse assessed as median survival time at 6.2 ug/kg relative to control; type: functional; summary of the method: as §1
Mus musculus [9] = assay: Toxicity in PS mouse allografted with mouse P388 cells assessed as change in body weight at 6.2 ug/kg relative to control; type: organism-based; settings: in vivo, 0.0062 mg/kg; summary of the method: as §2
Mus musculus [10] = assay: Toxicity in PS mouse allografted with mouse P388 cells assessed as change in body weight at 12.5 ug/kg relative to control; type: organism-based; settings: in vivo, 0.0125 mg/kg; summary of the method: as §2
P388 [11] = assay: Antitumor activity against mouse P388 cells allografted in PS mouse assessed as median survival time at 100 ug/kg relative to control; type: functional; summary of the method: as §1
P388 [12] = assay: Antitumor activity against mouse P388 cells allografted in PS mouse assessed as median survival time at 0.4 ug/kg relative to control; type: functional; summary of the method: as §1
Mus musculus [13] = assay: Toxicity in PS mouse allografted with mouse P388 cells assessed as survival at 0.4 ug/kg after 4 days; type: organism-based; settings: in vivo, 0.0004 mg/kg, 96 h; summary of the method: as §3
Mus musculus [14] = assay: Toxicity in PS mouse allografted with mouse P388 cells assessed as change in body weight at 1.6 ug/kg relative to control; type: organism-based; settings: in vivo, 0.0016 mg/kg; summary of the method: as §2
P388 [15] = assay: Antitumor activity against mouse P388 cells allografted in PS mouse assessed as median survival time at 0.8 ug/kg relative to control; type: functional; summary of the method: as §1
Mus musculus [16] = assay: Toxicity in PS mouse allografted with mouse P388 cells assessed as change in body weight at 3.1 ug/kg relative to control; type: organism-based; settings: in vivo, 0.0031 mg/kg; summary of the method: as §2
Mus musculus [17] = assay: Toxicity in PS mouse allografted with mouse P388 cells assessed as survival at 50 ug/kg after 4 days; type: organism-based; settings: in vivo, 0.05 mg/kg, 96 h; summary of the method: as §3
Mus musculus [18] = assay: Toxicity in PS mouse allografted with mouse P388 cells assessed as change in body weight at 0.8 ug/kg relative to control; type: organism-based; settings: in vivo, 0.0008 mg/kg; summary of the method: as §4
KB = assay: Cytotoxicity against human KB cells; type: functional; settings: read-out: ED50 (the source's name)
Mus musculus [19] = assay: Toxicity in PS mouse allografted with mouse P388 cells assessed as change in body weight at 100 ug/kg relative to control; type: organism-based; settings: in vivo, 0.1 mg/kg; summary of the method: as §2
Mus musculus [20] = assay: Toxicity in PS mouse allografted with mouse P388 cells assessed as survival at 25 ug/kg after 4 days; type: organism-based; settings: in vivo, 0.025 mg/kg, 96 h; summary of the method: as §3
Mus musculus [21] = assay: Toxicity in PS mouse allografted with mouse P388 cells assessed as change in body weight at 50 ug/kg relative to control; type: organism-based; settings: in vivo, 0.05 mg/kg; summary of the method: as §2
Mus musculus [22] = assay: Toxicity in PS mouse allografted with mouse P388 cells assessed as survival at 1.6 ug/kg after 4 days; type: organism-based; settings: in vivo, 0.0016 mg/kg, 96 h; summary of the method: as §3
Mus musculus [23] = assay: Toxicity in PS mouse allografted with mouse P388 cells assessed as survival at 100 ug/kg after 4 days; type: organism-based; settings: in vivo, 0.1 mg/kg, 96 h; summary of the method: as §3
Mus musculus [24] = assay: Toxicity in PS mouse allografted with mouse P388 cells assessed as survival at 3.1 ug/kg after 4 days; type: organism-based; settings: in vivo, 0.0031 mg/kg, 96 h; summary of the method: as §3
Mus musculus [25] = assay: Toxicity in PS mouse allografted with mouse P388 cells assessed as survival at 6.2 ug/kg after 4 days; type: organism-based; settings: in vivo, 0.0062 mg/kg, 96 h; summary of the method: as §3
Mus musculus [26] = assay: Toxicity in PS mouse allografted with mouse P388 cells assessed as survival at 12.5 ug/kg after 4 days; type: organism-based; settings: in vivo, 0.0125 mg/kg, 96 h; summary of the method: as §3
P388 [27] = assay: Antitumor activity against mouse P388 cells allografted in PS mouse assessed as median survival time at 3.1 ug/kg relative to control; type: functional; summary of the method: as §1
Mus musculus [28] = assay: Toxicity in PS mouse allografted with mouse P388 cells assessed as survival at 200 ug/kg after 4 days; type: organism-based; settings: in vivo, 0.2 mg/kg, 96 h; summary of the method: as §3
Mus musculus [29] = assay: Toxicity in PS mouse allografted with mouse P388 cells assessed as change in body weight at 200 ug/kg relative to control; type: organism-based; settings: in vivo, 0.2 mg/kg; summary of the method: as §2
P388 [30] = assay: Antitumor activity against mouse P388 cells allografted in PS mouse assessed as median survival time at 200 ug/kg relative to control; type: functional; summary of the method: as §1

| Structure (SMILES) | T/C (P388 [1]) | Activity (Mus musculus [2]) | T/C (P388 [3]) | T/C (P388 [6]) | T/C (P388 [7]) | T/C (P388 [8]) | Activity (Mus musculus [9]) | Activity (Mus musculus [10]) | T/C (P388 [11]) | Activity (Mus musculus [14]) | Activity (Mus musculus [16]) | Activity (Mus musculus [17]) | EC50 (KB) | Activity (Mus musculus [19]) | Activity (Mus musculus [20]) | Activity (Mus musculus [21]) | Activity (Mus musculus [22]) | Activity (Mus musculus [23]) | Activity (Mus musculus [24]) | Activity (Mus musculus [25]) | other results |
| --- | --- | --- | --- | --- | --- | --- | --- | --- | --- | --- | --- | --- | --- | --- | --- | --- | --- | --- | --- | --- | --- |
| COc1cc2cc(c1Cl)N(C)C(=O)C[C@H](OC(=O)[C@H](C)N(C)C(C)=O)[C@]1(C)O[C@H]1[C@H](C)[C@@H]1C[C@@](O)(NC(=O)O1)[C@H](OC)/C=C/C=C(\C)C2 [MAYTANSINE] | 220% | 0.6 g | 125% | 190% | 155% | 195% | 1.3 g | 1.6 g | <80% | 1.6 g | -0.1 g | Non-toxic | 0.0061 ng/mL (≈ 0.00881 nM) | -0.4 g | Non-toxic | 0.3 g | Non-toxic | Non-toxic | Non-toxic | Non-toxic | Activity (Mus musculus [4]): Non-toxic; Activity (Paracentrotus lividus): 1 ×10⁻⁷ mol/L; inhibition (Tubulin (Homo sapiens)): Active; Activity (Mus musculus [5]): 1.7 g; T/C (P388 [12]): 125%; Activity (Mus musculus [13]): Non-toxic; T/C (P388 [15]): 145%; Activity (Mus musculus [18]): 1.4 g; Activity (Mus musculus [26]): Non-toxic; T/C (P388 [27]): 165% |
| CCC(=O)O[C@H]1CC(=O)N(C)c2cc(cc(OC)c2Cl)C/C(C)=C/C=C/[C@@H](OC)[C@@]2(O)C[C@H](OC(=O)N2)[C@@H](C)[C@@H]2O[C@@]12C | 153% | -0.5 g | 198% | 163% | 129% | 140% | -1 g | -0.3 g | <80% | -0.8 g | 1.3 g | Non-toxic | 0.21 ng/mL (≈ 0.338 nM) | -2 g | Non-toxic | -0.9 g | Non-toxic | Toxic | Non-toxic | Non-toxic | Activity (Mus musculus [28]): Toxic; Activity (Mus musculus [29]): -3.5 g; Activity (Mus musculus [4]): Non-toxic; Activity (Paracentrotus lividus): 1 nM; inhibition (Tubulin (Homo sapiens)): Active; T/C (P388 [15]): 110%; T/C (P388 [30]): <80%; Activity (Mus musculus [18]): -0.5 g; Activity (Mus musculus [26]): Non-toxic; T/C (P388 [27]): 131% |
| COc1cc2cc(c1Cl)NC(=O)/C=C/C(C)=C/[C@H](C)[C@@H]1C[C@@](O)(NC(=O)O1)[C@H](OC)/C=C/C=C(\C)C2 | 108% | -0.8 g | 120% | <80% | 104% | 87% | 0.7 g | 0.7 g | 120% | 1 g | 1.4 g | Non-toxic | 2 ng/mL (≈ 3.87 nM) | 0.8 g | Non-toxic | 1.8 g | Non-toxic | Non-toxic | Non-toxic | Non-toxic | Activity (Mus musculus [28]): Non-toxic; Activity (Mus musculus [29]): 1.2 g; Activity (Paracentrotus lividus): 1 ×10⁻⁸ mol/L; inhibition (Tubulin (Homo sapiens)): Active; T/C (P388 [30]): 104%; Activity (Mus musculus [26]): Non-toxic; T/C (P388 [27]): 95% |
| C/C=C/C(=O)O[C@H]1CC(=O)N(C)c2cc(cc(OC)c2Cl)C/C(C)=C/C=C/[C@@H](OC)[C@@]2(O)C[C@H](OC(=O)N2)[C@@H](C)[C@@H]2O[C@@]12C | 173% | -3.6 g | 210% | 170% | 150% | 160% | -3 g | -2.5 g | 210% | -4.5 g | -1.7 g | Non-toxic | 0.23 ng/mL (≈ 0.363 nM) | -3.6 g | Non-toxic | -3.5 g | Non-toxic | Non-toxic | Non-toxic | Non-toxic | Activity (Mus musculus [28]): Non-toxic; Activity (Mus musculus [29]): -1.8 g; Activity (Mus musculus [4]): Non-toxic; T/C (P388 [15]): 150%; T/C (P388 [30]): 210%; Activity (Mus musculus [18]): -4.5 g; Activity (Mus musculus [26]): Non-toxic; T/C (P388 [27]): 150% |
